Compound activity deposited in PubChem BioAssay by Broad Institute.
CDK5 inh: CDK5/p35 (human) kinase inhibition | Recombinant CDK5/p35, ADP-Glo luminescence, 60 min | AID 488839 | hit rate 0.01% among 330,000 | inhibition, % at 10 µM;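 active = highest replicate inhibition of at least 50% and at least 75% of replicates reaching 50%; inconclusive = only one of the two criteria met; inactive = both criteria failed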;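 note: plate controls were DMSO neutral control for no effect and GW8510 at 10 µM for full effect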
GSK3B inh: blocks human GSK3beta kinase activity. P49841. GST-GSK3beta kinase, ADP-Glo luminescence, 60 min; active compounds read low. activity score (negative = inhibition), % at 10 µM. hit rate 0.038% among 300,000. AID 2097;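 active = more than half of replicate wells score below -50%, meaning over 50% inhibition versus plate controls; inconclusive = some replicates but at most half score below -50%; inactive = no replicate scores below -50%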;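 note: 0% = median DMSO wells and -100% = median GW8510 positive control wells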
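test system = GST-tagged human GSK3beta kinase, cell-free | reagent = 25 µM ATP with peptide substrate | dosing = one dose of 10 µM per compound | schedule = 60 min reaction, RT | detection = luminescent ADP-Glo measurement of ADP formed | control set = DMSO neutral wells and GW8510 at 20 µM as positive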
SR-BI DiI inh: blocks mouse SR-BI lipid uptake from DiI-HDL. Q61009. ldlA[mSR-BI] CHO cells, DiI-HDL uptake fluorescence, 3 h. inhibition, % at 12.5 µM. hit rate 0.96% among 320,000;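 active = mean replicate inhibition of at least 70% and a set share of replicates each scoring 70 or more; inconclusive = meets just one of the two criteria; inactive = fails both criteria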;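 note: 0% = median of neutral control wells and 100% = median of positive control wells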
SR-BI DiI-HDL act: enhances SR-BI lipid uptake from DiI-HDL; CHO ldlA[mSR-BI] cells, DiI-HDL uptake fluorescence, 3 h; 100 = double the neutral-control signal; activation, % at 12.5 µM; hit rate 0.096% among 320,000;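 active = mean replicate activation of at least 60% and every replicate at or above 60%; inconclusive = mean or all-replicate condition met, but not both; inactive = mean below 60% and not all replicates reaching 60%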;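 note: 0% = median plate neutral-control signal and 100% = twice that signal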
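Assay system: LDL receptor-deficient CHO ldlA cells overexpressing murine SR-BI / Medium: BSA-supplemented, HEPES-buffered Ham's F12, pH 7.4 / Probe or stimulus: DiI-labelled HDL at 10 µg/mL final / Timing: compound with DiI-HDL co-incubation, 3 h at 37 °C / Technique: bottom-read cell fluorescence after medium removal, ex 550/em 595 nm / Measure: HDL uptake via cellular fluorescence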
GSK3A inh: inhibitors of human GSK-3 alpha kinase | P49840 | ADP-Glo luminescence, 60 min | inhibition, % at 10 µM | hit rate 0.1% among 320,000;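 active = more than half of replicates show inhibition above 20%; inconclusive = some but at most half of replicates above 20% inhibition; inactive = no replicate shows inhibition above 20%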;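 note: GST-tagged GSK-3 alpha with peptide substrate and 25 µM ATP; 0% = DMSO neutral wells and 100% = GW8510 positive control wells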
Target sequence (P49840 whole entry, looked up): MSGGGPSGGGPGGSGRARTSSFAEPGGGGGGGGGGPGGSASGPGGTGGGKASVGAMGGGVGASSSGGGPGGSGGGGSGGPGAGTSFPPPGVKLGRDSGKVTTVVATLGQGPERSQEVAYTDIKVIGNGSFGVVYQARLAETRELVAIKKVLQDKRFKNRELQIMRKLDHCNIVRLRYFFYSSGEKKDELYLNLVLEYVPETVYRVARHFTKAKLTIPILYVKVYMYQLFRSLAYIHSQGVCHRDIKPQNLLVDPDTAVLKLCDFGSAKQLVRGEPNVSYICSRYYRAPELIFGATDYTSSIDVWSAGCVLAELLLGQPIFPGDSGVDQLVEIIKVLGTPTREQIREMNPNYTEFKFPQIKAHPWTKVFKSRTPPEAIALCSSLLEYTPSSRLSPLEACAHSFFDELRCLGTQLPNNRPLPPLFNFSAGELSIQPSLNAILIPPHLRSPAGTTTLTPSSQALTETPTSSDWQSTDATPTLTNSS
Starred values were filed as active, the others as inactive; ? = inconclusive; . = no result shown. Only some compounds are listed: those with a hit (about 1.1% of all), similar ones and a draw of the others.

SMILES	CDK5 inh	GSK3B inh	SR-BI DiI inh	SR-BI DiI-HDL act	GSK3A inh
CCCC(O)(c1ccc(Cl)cc1)C(CN1CCOCC1)c1ccc(Cl)cc1 (configuration not stated)	-1	-2	79*	-79	0
CCCc1c(C(=O)N/N=C/c2ccccc2C(F)(F)F)nnn1-c1nonc1N	0	-1	76*	-76	2
CCCS(=O)(=O)Nc1ccc(Nc2c3ccccc3nc3ccccc23)c(OC)c1	0	.	80*	-80	.
CCOc1ccc(/C=C(\C#N)C(=O)Nc2cccnc2)cc1	-2	-2	-8	8	-2
COc1cc(C)c(NC(=O)c2cccc(S(=O)(=O)N3CCCC3)c2)cc1OC	-5	.	86*	-86	-1
COc1cccc(/C=N/NC(=O)C(=O)Nc2ccccc2OC(F)(F)C(F)F)c1O	-1	1	110*	-110	-1
CC1=[N+](C)c2ccc3ccccc3c2C1(C)C	0	-1	-223	223*	-1
Cc1cccc(OCCC(=O)OCC(=O)Nc2c(C)nn(-c3ccccc3)c2C)c1	2	2	-14	14	-1
CCOc1ccccc1NC(=O)c1csc(C)c1C	0	-2	81*	-81	0
Cc1[nH]c(C(=O)N/N=C/c2ccc(N(C)C)cc2)c(C)c1C(=O)N/N=C/c1ccc(N(C)C)cc1	2	1	87*	-87	0
COc1cc(OC)c(NC(=O)c2cncn2-c2ccc(F)cc2)cc1Cl	-7	.	72*	-72	2
O=[N+]([O-])c1cc(-c2nnc(Nc3ccccc3)c3ccccc23)ccc1N1CCOCC1	0	3	74*	-74	6
CCOc1ccc(C(=O)COC(=O)c2cc([N+](=O)[O-])ccc2N2CCOCC2)cc1	1	0	79*	-79	1
NC(=O)NC(=O)CN1C(=O)NC2(CCOc3ccccc32)C1=O (configuration not stated)	-1	2	-7	7	3
COc1ccc(Nc2cc(C(=O)N3CCc4ccccc4C3)c3ccccc3n2)c(OC)c1	0	-1	78*	-78	0
COC(=O)c1cc(NC(=O)c2cc(-c3ccc(OC)cc3)oc2C(F)(F)F)ccc1N1CCOCC1	0	2	86*	-86	-2
CC(C)(C)OC(=O)N1CCC(c2c(C(=O)NCC3CCN(C4CCCC4)C3)cnn2-c2ccc(F)cc2)CC1 (configuration not stated)	-2	-1	-16	16	-1
O=C(O)c1ccc([N+](=O)[O-])c2c1C(=O)c1ccccc1C2=O	-1	4	5	-5	6
NC(=O)N/N=C\c1cc(Br)ccc1O	.	2	-15	15	11
COc1cccc(C(=O)N2CCN(c3ccc(N4CCOCC4)nn3)CC2)c1	0	-3	-25	25	.
COc1ccc(-c2oc(NC(=O)c3ccc(C)cc3)c(C#N)c2-c2ccc(OC)cc2)cc1	-2	2	45	-45	0
Cn1cc(S(=O)(=O)N2CCN(c3ccccc3F)CC2)c(=O)n(C)c1=O	0	3	-3	3	-1
Cc1ccc(S(=O)(=O)O/N=C2\CCCc3ccccc32)cc1	-1	2	22	-22	-3
NC(=O)c1nc[nH]c1C(=O)Nc1cccc(NC(=O)c2cccc(C(F)(F)F)c2)c1	2	.	9	-11	0
CCc1c(C#N)c(SCCC(=O)Nc2ccc(C)cc2)nc2c1C(=O)CC(C)(C)C2	0	2	73*	-73	0
CCC(C)NC(=O)C(=O)NCc1ccccn1 (configuration not stated)	2	0	0	0	-2
CCCCCC(=O)Nc1nc(C)c(-c2csc(Nc3ccc(Cl)cc3)n2)s1	0	2	96*	-96	-1
CCOc1ccc(-c2c(C(=O)N/N=C(\C)c3cccnc3)nnn2-c2nonc2N)cc1	2	-2	19	-19	0
Cc1ccc(NC(=O)c2cc(-c3cccs3)nc3ccccc23)nc1	-1	-2	.	.	-1
O=C(NNC(=O)c1ccccc1O)c1ccc(NS(=O)(=O)c2ccc(F)cc2)cc1	-1	3	87*	-87	0
